# Laboratory results from publication PMC6358549 (Molecular Metabolism, 2018).
# Read-outs that look alike come from different tables or passages of the source. No end group written: not given here.
# Experiments:
# [1] = general statement in the discussion, no reference given; cited from earlier work
# DIO mice = experiment: body weight change on chronic treatment of DIO mice; type: in vivo, mouse
# rat GIPR = settings: cited from earlier work
# healthy human volunteers = settings: cited from earlier work
# hGIPR [2] = biological target: T1, hGIPR (Homo sapiens, UniProt P48546); experiment: cAMP-response-element luciferase reporter gene assay, agonism at human GIPR; type: cell-based; settings: Figure 5B
# T1 sequence (P48546 22-466): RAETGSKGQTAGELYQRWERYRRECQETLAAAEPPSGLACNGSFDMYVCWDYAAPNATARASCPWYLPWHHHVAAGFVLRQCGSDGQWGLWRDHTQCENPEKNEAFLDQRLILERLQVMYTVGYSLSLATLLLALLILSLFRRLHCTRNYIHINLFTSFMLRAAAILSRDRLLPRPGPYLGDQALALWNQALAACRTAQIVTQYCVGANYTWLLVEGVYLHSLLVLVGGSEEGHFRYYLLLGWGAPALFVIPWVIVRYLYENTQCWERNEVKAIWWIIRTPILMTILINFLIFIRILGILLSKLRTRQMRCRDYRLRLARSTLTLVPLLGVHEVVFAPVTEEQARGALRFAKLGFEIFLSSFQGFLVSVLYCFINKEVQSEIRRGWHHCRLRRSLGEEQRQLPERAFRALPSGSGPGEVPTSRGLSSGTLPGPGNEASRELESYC
# mGIPR = biological target: T2, mGIPR (Mus musculus, UniProt Q0P543); experiment: cAMP-response-element luciferase reporter gene assay, agonism at mouse GIPR; type: cell-based; settings: Figure 5D
# T2 sequence (Q0P543 19-460): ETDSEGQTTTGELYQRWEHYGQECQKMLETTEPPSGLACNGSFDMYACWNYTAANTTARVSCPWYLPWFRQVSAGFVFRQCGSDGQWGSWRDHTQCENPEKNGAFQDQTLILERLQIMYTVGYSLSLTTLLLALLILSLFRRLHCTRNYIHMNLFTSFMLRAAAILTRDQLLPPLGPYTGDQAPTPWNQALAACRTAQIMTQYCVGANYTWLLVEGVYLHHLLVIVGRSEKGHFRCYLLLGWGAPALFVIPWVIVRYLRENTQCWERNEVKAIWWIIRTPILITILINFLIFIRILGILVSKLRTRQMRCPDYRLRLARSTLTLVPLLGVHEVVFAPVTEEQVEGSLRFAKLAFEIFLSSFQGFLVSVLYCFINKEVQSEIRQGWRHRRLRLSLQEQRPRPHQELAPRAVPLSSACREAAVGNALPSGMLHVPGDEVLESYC
# hGIPR [3] = biological target: T1, hGIPR; experiment: luciferase reporter gene assay, antagonism at human GIPR; type: cell-based; settings: co-incubated with native GIP at its EC50; 1% ovalbumin; Figure 5A
# Method in brief: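 HEK293 or BHK cells overexpressing the human receptor with a CRE-linked firefly luciferase reporter were serum-deprived for 16 h. They were then incubated 5 h at 37 °C, 5% CO2 with native GIP at constant concentration plus serial dilutions of test compound. Luminescence was read after adding luciferase substrate. Each concentration was run in duplicate, and potency was fitted per experiment by non-linear three-parameter regression.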
# mouse GLP-1R = biological target: T3, mouse GLP-1R (Mus musculus, UniProt O35659); experiment: luciferase reporter gene assay, antagonism at mouse GLP-1R; type: cell-based; settings: native hormone at EC90; Figure 5E
# T3 sequence (O35659 22-463): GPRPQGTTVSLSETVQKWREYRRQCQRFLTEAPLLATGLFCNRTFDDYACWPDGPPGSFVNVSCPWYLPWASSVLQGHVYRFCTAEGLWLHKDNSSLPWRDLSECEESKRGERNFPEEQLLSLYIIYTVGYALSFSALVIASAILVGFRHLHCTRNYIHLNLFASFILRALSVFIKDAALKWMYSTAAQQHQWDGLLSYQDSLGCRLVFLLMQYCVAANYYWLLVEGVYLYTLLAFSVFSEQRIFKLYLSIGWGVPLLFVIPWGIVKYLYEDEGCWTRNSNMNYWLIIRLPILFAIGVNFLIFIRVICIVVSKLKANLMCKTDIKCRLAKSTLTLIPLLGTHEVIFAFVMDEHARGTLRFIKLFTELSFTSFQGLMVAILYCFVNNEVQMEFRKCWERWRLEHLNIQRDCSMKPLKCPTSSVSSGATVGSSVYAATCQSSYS
# [4] = biological target: mouse glucagon receptor (GcgR) (Mus musculus, UniProt Q61606); experiment: luciferase reporter gene assay, antagonism at mouse glucagon receptor; type: cell-based; settings: native hormone at EC90; Figure 5
# Sequence of mouse glucagon receptor (GcgR) (Q61606 27-485): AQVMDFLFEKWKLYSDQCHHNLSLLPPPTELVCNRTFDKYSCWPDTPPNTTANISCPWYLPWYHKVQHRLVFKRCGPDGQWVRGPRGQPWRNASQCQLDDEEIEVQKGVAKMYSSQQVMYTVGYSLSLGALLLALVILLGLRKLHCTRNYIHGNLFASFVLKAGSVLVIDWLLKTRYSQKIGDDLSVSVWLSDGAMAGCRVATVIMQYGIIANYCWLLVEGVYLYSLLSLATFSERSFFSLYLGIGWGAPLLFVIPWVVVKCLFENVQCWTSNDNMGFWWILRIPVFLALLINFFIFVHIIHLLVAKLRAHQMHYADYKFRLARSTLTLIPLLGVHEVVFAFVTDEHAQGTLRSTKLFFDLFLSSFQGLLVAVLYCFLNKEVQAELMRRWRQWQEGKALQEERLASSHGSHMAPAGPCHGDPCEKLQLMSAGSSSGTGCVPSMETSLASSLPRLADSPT
# [5] = aqueous solubility and aggregation; type: physicochemical; settings: statement in the discussion, method not given
substance,measurement,setting,value
"Native, full-length GIP: native, full-length GIP",aggregation in liquid formulations,[1],prone to aggregation
same,aqueous solubility,[1],limited aqueous solubility
liraglutide [reference compound],body weight lowered by,"DIO mice; daily sc liraglutide 10 nmol/kg, Figure 5H",10.9%
"hGIP (3–30)-NH2: peptide-based GIPR antagonist from the literature (EGTFISDYSIAMDKIHQQDFVNWLLAQK-NH2; UniProt P09681 54-81, looked up, fragment)",affinity for the rat GIPR relative to hGIPR,rat GIPR,substantially reduced affinity
same,insulinotropic response to GIP co-infusion,healthy human volunteers,blocked a majority of the insulinotropic response
hGIP(5–42) N^αAc K10[γEγE-C16] Arg18 [acyl GIPR antagonist],partial agonism at hGIPR,hGIPR [2],did not exhibit any degree of partial agonism
same,partial agonism at mGIPR,mGIPR,did not exhibit any degree of partial agonism
same,hGIPR antagonism,hGIPR [3],potent antagonism
same,cross-reactive antagonism to mouse GLP-1R,mouse GLP-1R,did not demonstrate any cross-reactive antagonism
same,cross-reactive antagonism to mouse glucagon receptor (GcgR),[4],did not demonstrate any cross-reactive antagonism
same,change in body weight relative to vehicle controls,"DIO mice; daily sc 300 nmol/kg or 1 μmol/kg for ten days, N = 8",did not cause any measurable change in body weight
same,aqueous solubility,[5],sufficient aqueous solubility
